From ChEMBL document CHEMBL4610127, “Novel Autotaxin Inhibitor for the Treatment of Idiopathic Pulmonary Fibrosis: A Clinical Candidate Discovered Using DNA-Encoded Chemistry” (J Med Chem, 2020) come the findings set out here.

Molecules are shown by their SMILES. pIC50: −log10 of the molar value. Activity calls are given as the source filed them. The calls are words filed in the database; no cut-off is given here.

One assay deals with Mus musculus. The assay can be described thus: Anti-fibrotic activity in C57BL/6 mouse model of bleomycin-induced lung fibrosis assessed as reduction in hydroxyproline levels at 30 to 100 mg/kg, po BID dosed until day 21 starting one day prior to bleomycin treatment. In kind it is functional, organism-based. Put shortly: (§1)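 Mice received oral doses of 30, 100 or 300 mg/kg BID. Prophylactic arm started one day before bleomycin; therapeutic arm started seven days after. Mice were sacrificed 21 days post-bleomycin and lung hydroxyproline was measured per mouse. Group medians were compared with bleomycin + vehicle by p-value. Reference inhibitor control: 30 and 100 mg/kg BID.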
In the case of `CCc1nc2c(C)cc(N3CCN(CC(=O)N4CC(O)C4)CC3)cn2c1N(C)c1nc(-c2ccc(F)cc2)c(C#N)s1`, the result was Active.

In a further assay the test system is Mus musculus. Briefly: Anti-fibrotic activity in C57BL/6 mouse model of bleomycin-induced lung fibrosis assessed as reduction in hydroxyproline levels at 30 to 100 mg/kg, po BID for 21 days dosed 7 days after bleomycin treatment. In kind it is functional, organism-based. The method, boiled down: as §1
Take `CCc1nc2c(C)cc(N3CCN(CC(=O)N4CC(O)C4)CC3)cn2c1N(C)c1nc(-c2ccc(F)cc2)c(C#N)s1`: the result was Active.

The next assay addresses T1, Autotaxin (Homo sapiens, UniProt Q13822). Briefly: Inhibition of C-terminal FLAG-tagged human autotaxin expressed in Freestyle 293 cells using synthetic substrate FS-3 by fluorescence based assay. In kind it is cell-based.
In turn, `Cc1cccc(C(=O)N[C@@H](C(=O)N2CCC3(CC2)C(=O)N(C)CN3c2ccccc2)C2CCCCC2)c1F` showed a negative logarithm of the IC50 (pIC50) of 8.80. Same read-out and setting: the result for `Cc1cccc(C(=O)N[C@@H](C(=O)N2CCC3(CC2)C(=O)N(C)CN3c2ccccc2)C(C)C)c1` reads 8.70. Still for that read-out and setting: then `CNC(=O)CN1CN(c2ccccc2)C2(CCN(C(=O)[C@H](NC(=O)c3cccc(C)c3F)C3CCCCC3)CC2)C1=O`, with 8.70; and `CNC(=O)CN1CN(c2ccccc2)C2(CCN(C(=O)[C@H](NC(=O)c3cccc(Cl)c3)C3CCCCC3)CC2)C1=O`, with 8.46; and `CC(C)[C@@H](NC(=O)c1cccc(F)c1)C(=O)N1CCC2(CC1)C(=O)N(C)CN2c1ccccc1`, with 8.66. Still for that read-out and setting: the result for `CNC(=O)CN1CN(c2ccccc2)C2(CCN(C(=O)[C@H](NC(=O)c3ccccc3)C3CCCCC3)CC2)C1=O` reads 6.46.

The next assay deals with T1, Autotaxin. Briefly: Inhibition of C-terminal FLAG-tagged human autotaxin expressed in Freestyle 293 cells assessed as reduction in choline release from LPC 16:0 pre-incubated for 10 mins before LPC addition and measured after 1 hr by choline oxidase/HRP coupled assay. In kind it is cell-based.
In the case of `Cc1cccc(C(=O)N[C@@H](C(=O)N2CCC3(CC2)C(=O)N(C)CN3c2ccccc2)C2CCCCC2)c1F`, the pIC50 was 7.25.

For `CC(C)[C@@H](NC(=O)c1cc(C(F)(F)F)ccc1F)C(=O)N1CCC2(CC1)C(=O)N(C)C(=O)N2c1ccc(C(=O)O)cc1`, the pIC50 was 7.51.

With `CC(C)[C@@H](NC(=O)c1cc(C(F)(F)F)ccc1F)C(=O)N1CCC2(CC1)C(=O)N(C)CN2c1ccc2[nH]ncc2c1`, the pIC50 is 7.87. Still for that read-out and setting: the result for `CC(C)[C@@H](NC(=O)c1cc(C(F)(F)F)ccc1Cl)C(=O)N1CCC2(CC1)C(=O)N(C)C(=O)N2c1ccc2[nH]ncc2c1` reads 5.83. The same measure, in the same setting: then `Cc1cccc(C(=O)N[C@@H](C(=O)N2CCC3(CC2)C(=O)N(C)CN3c2ccccn2)C2CCCCC2)c1`, with 6.04; and `CNC(=O)CN1CN(c2ccccc2)C2(CCN(C(=O)[C@H](NC(=O)c3cccc(C)c3F)C3CCCCC3)CC2)C1=O`, with 7.07. On the same count and under the same terms, the result for `Cc1cccc(C(=O)N[C@H](C(=O)N2CCC3(CC2)C(=O)N(C)CN3c2ccccc2)C2CCOCC2)c1` reads 5.00.

Consider `Cc1cccc(C(=O)N[C@@H](C(=O)N2CCC3(CC2)C(=O)N(C)CN3c2ccccc2)C2CCOCC2)c1`, for which the pIC50 is 6.21.

For the molecule `Cc1ccc(N2C(=O)N(C)C(=O)C23CCN(C(=O)[C@H](NC(=O)c2cc(C(F)(F)F)ccc2F)C(C)C)CC3)cc1`, the pIC50 is 7.42. On the same count and under the same terms, then `Cc1cccc(C(=O)N[C@@H](C(=O)N2CCC3(CC2)C(=O)N(C)CN3C2CC2)C2CCCCC2)c1F`, with 6.09; and `CC(C)[C@@H](NC(=O)c1cc(C(F)(F)F)ccc1F)C(=O)N1CCC2(CC1)C(=O)N(C)C(=O)N2c1ccccc1`, with 7.00; and `CC(C)[C@H](NC(=O)c1cc(C(F)(F)F)ccc1F)C(=O)N1CCC2(CC1)C(=O)N(C)C(=O)N2c1ccc2[nH]ncc2c1`, with 5.00.

Take `Cc1ccc(C(F)(F)F)cc1C(=O)N[C@@H](C(=O)N1CCC2(CC1)C(=O)N(C)C(=O)N2c1ccc2[nH]ncc2c1)C(C)C`: the negative-log IC50 (pIC50) was 5.31.

Consider `CC(C)[C@@H](NC(=O)c1cccc(C(F)(F)F)c1)C(=O)N1CCC2(CC1)C(=O)N(C)C(=O)N2c1ccc2[nH]ncc2c1`, for which the negative-log IC50 (pIC50) is 6.47. On the same count and under the same terms, then `CC(C)[C@@H](NC(=O)c1cc(C(F)(F)F)ccc1F)C(=O)N1CCC2(CC1)C(=O)N(C)C(=O)N2c1cccc(Cl)c1`, with 7.34; and `Cc1cccc(C(=O)N[C@@H](C(=O)N2CCC3(CC2)C(=O)N(C)C(=O)N3c2ccccc2)C(C)C)c1F`, with 6.17; and `CN1C(=O)N(c2ccc3[nH]ncc3c2)C2(CCN(C(=O)CNC(=O)c3cc(C(F)(F)F)ccc3F)CC2)C1=O`, with 5.00. On the same count and under the same terms, the result for `CN1C(=O)N(c2ccc3[nH]ncc3c2)C2(CCN(C(=O)[C@H](NC(=O)c3cc(C(F)(F)F)ccc3F)C3CCCC3)CC2)C1=O` reads 7.47.
